Results on 1 molecule are retold here after publication PMC11339345 (International Journal of Nanomedicine, 2024).

Data set [1] can be described thus: Pharmacokinetics of DTX in mice after oral administration. The class given is in vivo. The settings on record: male, Kunming, mouse, plasma (systemic circulation), 20 mg/kg, oral 20 mg/kg DTX. The method in brief:
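Male SPF Kunming mice (22–24 g) were randomised by weight and given a single oral dose of 20 mg/kg. Free drug was prepared as a sonicated water dispersion and the nanoparticle powder was vortexed in water. Five mice were sampled per time point (0.125–12 h) under Zoletil anaesthesia. Portal and systemic heparin plasma were collected, and liver and lung were rinsed, weighed and homogenised in water. Samples were acetonitrile-precipitated and assayed by LC-MS/MS, with parameters from non-compartmental analysis.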

For data set [2] the following is noted: cited from earlier work.
For data set [3] the following is noted: two hours of incubation in an alkaline solution (0.005 N NaOH, pH roughly 11.7) ref 39; cited from earlier work.

On to `CC(=O)O[C@@]12CO[C@@H]1C[C@H](O)[C@@]1(C)C(=O)[C@H](O)C3=C(C)[C@@H](OC(=O)[C@H](O)[C@@H](NC(=O)OC(C)(C)C)c4ccccc4)C[C@@](O)([C@@H](OC(=O)c4ccccc4)[C@H]21)C3(C)C` [DTX, Docetaxel], for which the Tmax in data set [1] is 30 min. In addition, in data set [2], the Oral bioavailability is reported as 7.39%. Further, the Degradation entry in data set [3] is reported as “about 25%”.
